Measured values from ChEMBL document CHEMBL2390908, “Mapping the Vif-A3G interaction using peptide arrays: a basis for anti-HIV lead peptides” (Bioorg Med Chem, 2013).
Activity calls are given as the source filed them. The rule behind the calls is not given here.

Assays:
[1] = system: Human immunodeficiency virus 1; assay: Binding affinity to N-terminal His6-tagged HIV1 HXB2 Vif CTD (141 to 192 amino acids) expressed in Escherichia coli MC-1061 after overnight incubation by chemiluminescence assay
In short: (§1)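 Immobilized peptide arrays blocked 4 h in 3.5% milk in 50 mM Tris-HCl pH 8, 150 mM NaCl, 1% Tween 20, then probed overnight at 4 °C with purified His-tagged protein in that buffer (full-length Vif 2 μM final; Vif CTD 7 μM final). Detection used anti-Vif mAb, HRP goat anti-mouse and chemiluminescence. Two experiments, duplicate arrays per slide.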

[2] = system: Human immunodeficiency virus 1; assay: Binding affinity to full length N-terminal His6-tagged HIV1 HXB2 Vif expressed in Escherichia coli MC-1061 after overnight incubation by chemiluminescence assay; in short: as §1
293T = assay: Binding affinity to HIV1 Vif expressed in human 293T cells assessed as inhibition of A3G degradation at 100 uM after 24 hrs by Western blot analysis; type: cell-based; conditions: Human immunodeficiency virus 1
In short: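 293T cells co-transfected by calcium phosphate with Myc/His6-tagged A3G and HVif vectors (empty pcDNA3.1 in place of Vif as control). Medium replaced 8 h post-transfection, peptides added at 100 μM for a further 24 h. Lysates immunoblotted with anti-Myc (A3G) and anti-Vif antibodies. A3G bands quantified densitometrically, with A3G intensity in the no-Vif control set to 100%.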

H9 = assay: Cytotoxicity against human H9 cells at 50 to 100 uM after 2 hrs; type: cell-based; conditions: h9, 2 h
[3] = system: Human immunodeficiency virus 1; assay: Antiviral activity against HIV1 infected in human H9 cells assessed as inhibition of viral propagation at 50 to 100 uM incubated for 2 hrs prior to infection measured on day 7 to 9 by MAGI assay; type: functional, organism-based
In short: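 H9 cells, which express endogenous A3G, pretreated 2 h with peptides at 50 and 100 μM, then infected with wt HIV-1 HXBII at MOI 0.05. Media collected on days 5, 7 and 9 post-infection, and released-virus infectivity titered by MAGI assay.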

## H-HQGCPFQPWDGLDEH-OH
[1]
  Activity: inactive
[2]
  Activity: Active

## H-TFLAEDPKVTLTIFV-OH
[1]
  Activity: Active
[2]
  Activity: Active

## H-QEMAKFISKNKHVSL-OH
[1]
  Activity: Active
[2]
  Activity: Active

## H-NTVWLCYEVKTKGPS-OH
[1]
  Activity: Active
[2]
  Activity: Active

## H-AGAKISIMTYSEFKH-OH
[1]
  Activity: inactive
[2]
  Activity: Active

## H-DGPRATMKIMNYDEF-OH
[1]
  Activity: Active
[2]
  Activity: Active

## H-WVRGRHETYLCYEVE-OH
293T
  inhibition: Active
[1]
  Activity: Active
[2]
  Activity: Active
H9
  Activity: Non-toxic
[3]
  inhibition: Active

## H-YSQRELFEPWNNLPK-OH
[1]
  Activity: Active
[2]
  Activity: Active

## H-LDVIPFWKLDLDQDY-OH
293T
  inhibition: Active
[1]
  Activity: Active
[2]
  Activity: Active
H9
  Activity: Non-toxic
[3]
  inhibition: inactive

## H-MRFFHWFSKWRKLHR-OH
[1]
  Activity: Active
[2]
  Activity: Active
